ChEMBL document CHEMBL4619800, “β-Hydroxy- and β-Aminophosphonate Acyclonucleosides as Potent Inhibitors of Plasmodium falciparum Growth” (J Med Chem, 2020)
The source made the active and inactive calls. The rule behind the calls is not given here.

Key:
Plasmodium falciparum [1] = test: Antiplasmodial activity against Plasmodium falciparum 3D7 infected in erythrocytes assessed as reduction in [3H]hypoxanthine incorporation preincubated for 48 hrs followed by [3H]hypoxanthine addition and measured after 18 hrs by topcount scintillation counting analysis; assay type: functional, organism-based
Method in brief: (§1)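 Modified Desjardins test. Infected erythrocytes at 1.5% final hematocrit and 0.6% parasitemia, in HEPES-buffered RPMI 1640 with 10% AB human serum and a range of compound concentrations, for 48 h. Then [³H]hypoxanthine (0.5 μCi/well) added for 18 h. Freeze-thaw lysis, filter harvest, scintillation counting, uninfected-erythrocyte background subtracted. IC50 from sigmoidal variable-slope regression. Mean of ≥3 independent experiments in duplicate.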

[2] = Toxicity in human K562 cells assessed as effect on cell growth measured after 24 hrs by [3H]thymidine incorporation based assay
Method in brief: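 K562 cells seeded at 8000 per well in RPMI 1640 with 10% FCS. Incubated 24 h at 37 °C, 5% CO₂ with a range of compound concentrations. Then 0.5 μCi [³H]thymidine added for 6 h. Freeze-thaw, harvest of macromolecules and scintillation counting, with medium-only background subtracted.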

[3] = Selectivity index, ratio of IC50 for human K562 cells to IC50 for antiplasmodial activity against Plasmodium falciparum 3D7 infected in erythrocytes; assay type: toxicity, cell-based; details: K562 cells versus Plasmodium falciparum 3D7 in erythrocytes, read-out: Ratio IC50
Plasmodium berghei [4] = test: Antiplasmodial activity against Plasmodium berghei ANKA infected in ip dosed Swiss NMRI mouse assessed as reduction in parasitemia administered once daily for 4 days measured 24 hrs post-last dose by Giemsa-staining based assay; assay type: functional
Method in brief: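 Female Swiss NMRI mice infected on day 0 by IV injection of 10⁷ P. berghei ANKA-infected erythrocytes. Dosed ip once daily for 4 days from day 1, 3 mice per group. Test doses 0–30 mg/kg in 0.9% NaCl; artesunate 0–27 mg/kg in DMSO. Controls received vehicle. Parasitemia counted on day 5 from Giemsa-stained smears, and ED50 taken as the dose giving 50% parasitemia reduction.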

Plasmodium falciparum [5] = test: (§2) Antiplasmodial activity against synchronized ring stage Plasmodium falciparum 3D7 infected in erythrocytes assessed as effect on parasite development by measuring ring stage parasitemia at 2 uM supplemented with fresh medium containing compound every 24 hrs measured at 48 hrs by Giemsa/Diff-quick staining based fluorescence microscopic analysis (reference value: 9.9%); assay type: functional
Method in brief: (§3)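 Tightly synchronized ring-stage culture at 2.5% hematocrit and 1–2% parasitemia, treated or not with 2 μM for 69 h, with drug-containing medium renewed every 24 h. Thin smears taken every 6 h, methanol-fixed and stained with Diff-Quick (pH 7.2). Parasitemia scored by parasite stage, and morphology examined.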

Plasmodium falciparum [6] = test: Antiplasmodial activity against chloroquine-resistant Plasmodium falciparum FcM29 infected in erythrocytes assessed as reduction in [3H]hypoxanthine incorporation preincubated for 48 hrs followed by [3H]hypoxanthine addition and measured after 18 hrs by topcount scintillation counting analysis; assay type: functional, organism-based; method in brief: as §1
Plasmodium falciparum [7] = test: as §2, with “measured after” for “supplemented with fresh medium containing compound every”, “24” for “24 hrs measured at 48”, “2.1%)” for “9.9%)”; assay type: functional; method in brief: as §3
Plasmodium falciparum [8] = test: as §2, with “measuring early schizont” for “measuring ring”, “at 39” for “at 48”, “value: 2.1%)” for “value: 9.9%)”; assay type: functional; method in brief: as §3
Plasmodium berghei [9] = test: Antiplasmodial activity against Plasmodium berghei ANKA infected in Swiss NMRI mouse assessed as reduction in parasitemia at 30 mg/kg, ip administered as single dose by Giemsa-staining based assay relative to control; assay type: functional; set-up: scale not given: the % may be the effect or the level left
Method in brief: (§4)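 Female Swiss NMRI mice infected on day 0 by IV caudal-vein injection of 10⁷ P. berghei ANKA-infected erythrocytes (clone 2.34). Compound given ip in 0.9% NaCl, 100 μL per mouse, 3 mice per group. Either one daily dose for 4 consecutive days from day 1, or a single dose on day 1. Parasitemia counted on Giemsa-stained thin smears and followed for 30 days. Controls received vehicle only.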

Plasmodium falciparum [10] = test: Antiplasmodial activity against chloroquine-resistant Plasmodium falciparum W2 infected in erythrocytes assessed as reduction in [3H]hypoxanthine incorporation preincubated for 48 hrs followed by [3H]hypoxanthine addition and measured after 18 hrs by topcount scintillation counting analysis; assay type: functional, organism-based; method in brief: as §1
Plasmodium berghei [11] = test: Antiplasmodial activity against Plasmodium berghei ANKA infected in Swiss NMRI mouse assessed as parasitemia at 30 mg/kg, ip administered once daily for 4 days measured on day 14 by Giemsa-staining based assay relative to control; assay type: functional; method in brief: as §4
Plasmodium berghei [12] = test: Antiplasmodial activity against Plasmodium berghei ANKA infected in Swiss NMRI mouse assessed as parasitemia at 30 mg/kg, ip administered once daily for 4 days measured on day 11 by Giemsa-staining based assay relative to control; assay type: functional; method in brief: as §4
Plasmodium berghei [13] = test: Antiplasmodial activity against Plasmodium berghei ANKA infected in po dosed Swiss NMRI mouse assessed as reduction in parasitemia administered once daily for 4 days measured 24 hrs post-last dose by Giemsa-staining based assay; assay type: functional
Method in brief: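 Female Swiss NMRI mice infected on day 0 by IV injection of 10⁷ P. berghei ANKA-infected erythrocytes. Oral dosing in water (100 μL, 3 mice per group) at 0, 1, 3, 10 and 30 mg/kg, once daily for 4 days from day 1. Water-only controls. Day-5 parasitemia counted on Giemsa-stained thin smears, and ED50 derived as the dose reducing parasitemia by 50%.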

Plasmodium falciparum [14] = test: as §2, with “measuring late schizont” for “measuring ring”, “at 42” for “at 48”, “value: 1.9%)” for “value: 9.9%)”; assay type: functional; method in brief: as §3
Plasmodium falciparum [15] = test: as §2, with “uM” for “uM supplemented with fresh medium containing compound every 24 hrs”, “immediately” for “at 48 hrs”, “2.1%)” for “9.9%)”; assay type: functional; method in brief: as §3
Plasmodium falciparum [16] = test: as §2, with “69” for “48”, “11.1%)” for “9.9%)”; assay type: functional; method in brief: as §3
Plasmodium falciparum [17] = test: (§5) Antiplasmodial activity against segmented schizont stage Plasmodium falciparum 3D7 infected in erythrocytes assessed as effect on merozoite development at 2 uM supplemented with fresh medium containing compound every 24 hrs measured at 45 hrs by Hoechst staining based immunofluorescence microscopic analysis; assay type: functional, organism-based
Method in brief: (§6)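 Tightly synchronized ring-stage culture at 2.5% hematocrit and 1–2% parasitemia, treated or not with 2 μM; drug-containing medium changed every 24 h. At 45 h (segmented schizonts), smears fixed in 4% formaldehyde/PBS, glycine-quenched, Triton X-100-permeabilized and BSA-blocked. Stained with α-mTIP and α-MSP1 antibodies, then secondaries, with Hoechst labelling nuclei.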

Plasmodium falciparum [18] = test: as §5, with “DNA content” for “development”; assay type: functional, organism-based; method in brief: as §6
Plasmodium falciparum [19] = test: as §2, with “measuring late schizont” for “measuring ring”, “value: 0.4%)” for “value: 9.9%)”; assay type: functional; method in brief: as §3

Compound	IC50 (Plasmodium falciparum [1])	IC50 at 24 h [2]	selectivity ratio [3]	further results
Nc1nc2c(ncn2C[C@H](O)CP(=O)(O)O)c(=O)[nH]1	595 µM	> 1000 µM	> 1.7	–
Nc1nc(N)c2ncn(CC[C@H](O)CP(=O)(O)O)c2n1	> 1000 µM	> 1000 µM	–	–
O=c1[nH]c(=O)c2ncn(CC[C@@H](O)CP(=O)(O)O)c2[nH]1	590 µM	> 1000 µM	–	–
Nc1ncnc2c1ncn2CC[C@H](O)CP(=O)(O)O	> 1000 µM	> 1000 µM	–	–
Nc1nc(N)c2ncn(C[C@@H](O)CP(=O)(O)O)c2n1	327 µM	> 1000 µM	> 2.6	–
Nc1nc2c(ncn2C[C@@H](O)CP(=O)(O)O)c(=O)[nH]1	> 1000 µM	> 1000 µM	–	–
Nc1ncnc2c1ncn2CC[C@@H](O)CP(=O)(O)O	> 1000 µM	> 1000 µM	–	–
C[C@H]1[C@H](OC(=O)CCC(=O)O)O[C@@H]2O[C@@]3(C)CC[C@H]4[C@H](C)CC[C@@H]1[C@@]24OO3 [ARTESUNATE]	–	–	–	ED50 (Plasmodium berghei [4]): 0.1 mg/kg
Nc1nc(N)c2ncn(CC[C@@H](O)CP(=O)(O)O)c2n1	48 µM	> 1000 µM	> 21	–
Nc1nc(O)c2ncn(CC[C@H](N)CP(=O)(O)O)c2n1	> 100 µM	> 1000 µM	–	–
Nc1nc(O)c2ncn(CC/C=C\P(=O)(O)O)c2n1	> 100 µM	> 1000 µM	–	–
Nc1nc2c(ncn2CC[C@@H](O)CP(=O)([O-])[O-])c(=O)[nH]1.[Na+].[Na+]	0.074 µM	> 1000 µM	> 1350	Activity (Plasmodium falciparum [5]): 0.6%; IC50 (Plasmodium falciparum [6]): 0.03 µM; Activity (Plasmodium falciparum [7]): 2.1%; Activity (Plasmodium falciparum [8]): 2.1%; Activity (Plasmodium berghei [9]): 95%; IC50 (Plasmodium falciparum [10]): 0.045 µM; Activity (Plasmodium berghei [11]): 1.7%; Activity (Plasmodium berghei [12]): 6.9 - 16.7%; ED50 (Plasmodium berghei [13]): 30 mg/kg; ED50 (Plasmodium berghei [4]): 0.56 mg/kg; Activity (Plasmodium falciparum [14]): 1.7%; Activity (Plasmodium falciparum [15]): 2.1%; Activity (Plasmodium falciparum [16]): 0%; Activity (Plasmodium falciparum [17]): inactive; Activity (Plasmodium falciparum [18]): inactive; Activity (Plasmodium falciparum [19]): 1.3%
Nc1nc2c(ncn2CC[C@H](O)CP(=O)(O)O)c(=O)[nH]1	6.1 µM	> 1000 µM	164	IC50 (Plasmodium falciparum [6]): 4.5 µM; IC50 (Plasmodium falciparum [10]): 5.6 µM
Nc1ncc2ncn(CC[C@@H](O)CP(=O)(O)O)c2n1	67 µM	> 1000 µM	> 16	–
Nc1nc(N)c2ncn(C[C@H](O)CP(=O)(O)O)c2n1	510 µM	> 1000 µM	> 2	–
Nc1nc(N)c2ncn(CC[C@H](N)CP(=O)(O)O)c2n1	> 100 µM	> 1000 µM	–	–
O=c1[nH]cnc2c1ncn2CC[C@H](O)CP(=O)(O)O	> 1000 µM	> 1000 µM	–	–
Nc1nc(O)c2ncn(CC[C@@H](N)CP(=O)(O)O)c2n1	> 100 µM	> 1000 µM	–	–
Nc1nc(F)nc2c1ncn2CC[C@@H](O)CP(=O)(O)O	26.3 µM	> 1000 µM	> 38	–
O=c1[nH]c(=O)c2ncn(CC[C@H](O)CP(=O)(O)O)c2[nH]1	910 µM	> 1000 µM	> 1	–
O=c1[nH]cnc2c1ncn2CC[C@@H](O)CP(=O)(O)O	> 1000 µM	> 1000 µM	–	–
Nc1nc(O)c2ncn(CCCCP(=O)(O)O)c2n1	74 µM	> 1000 µM	> 17	–
CCN(CC)CCCC(C)Nc1ccnc2cc(Cl)ccc12 (stereo not drawn) [CHLOROQUINE]	–	25.3 µM	–	–
Nc1nc(N)c2ncn(CC[C@@H](N)CP(=O)(O)O)c2n1	> 100 µM	> 1000 µM	–	–
Nc1ncnc2c1ncn2C[C@H](O)CP(=O)(O)O	> 1000 µM	> 1000 µM	–	–
Nc1ncnc2c1ncn2C[C@@H](O)CP(=O)(O)O	> 1000 µM	> 1000 µM	–	–
